Screening results from PubChem BioAssay.
bCat nuc transl: alters nuclear translocation of beta-catenin in HeLa cells. immunofluorescence imaging. nuclear translocation activity, % at 5 µM. 190,000 compounds, 0.3% hits. AID 1665;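 active = nuclear translocation activity above 50% at 5 µM, with a well cell count of 50 or more; inconclusive = wells under 50 cells across six images, flagged as toxic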;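 note: per-cell ratio of nuclear to cytoplasmic median beta-catenin stain intensity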
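test system = HeLa cells, endogenous beta-catenin | dosing = single 5 µM dose plus 0.02–20 µM confirmation series | times = compound treatment 24 h, 37°C, 5% CO2 | technique = beta-catenin immunofluorescence imaging with DAPI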
INS promoter inh: TRM-6 insulin promoter activity inhibition; AID 1273; inhibition, % at 2 µM; TRM-6 cells, insulin promoter-eGFP reporter, imaging; reporter expression induced with tamoxifen; 130,000 compounds, 0.9% hits;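 active = inhibition above the mean plus 3 SD, with well images judged a real hit on visual review, cut at about 60% in these data, passing the limit was not always enough; inconclusive = inhibition over the cutoff but images rejected on review; inactive = inhibition not above the cutoff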
HSV replic up: HSV replication enhancement | HSV replication augmentation in cells, fold increase | maximum fold increase | 220,000 compounds, 0.005% hits | AID 1956; in the data active = maximum fold increase above about 1.5; inconclusive = no clear call, values can overlap the other calls; tested in PC3 cells
ROMK primary: modulators of human ROMK potassium channel. P48048. Tet-inducible ROMK, thallium flux fluorescence; actives lie on both sides. B-score at 10 µM. 130,000 compounds, 2% hits;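 active = signal ratio slope over the read window, or its plate-corrected B-score, at least 3 SD from the plate mean, either direction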;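 note: B-score of the F/F0 ratio slope over 7 to 12 s after thallium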
Target sequence (P48048 whole entry, looked up): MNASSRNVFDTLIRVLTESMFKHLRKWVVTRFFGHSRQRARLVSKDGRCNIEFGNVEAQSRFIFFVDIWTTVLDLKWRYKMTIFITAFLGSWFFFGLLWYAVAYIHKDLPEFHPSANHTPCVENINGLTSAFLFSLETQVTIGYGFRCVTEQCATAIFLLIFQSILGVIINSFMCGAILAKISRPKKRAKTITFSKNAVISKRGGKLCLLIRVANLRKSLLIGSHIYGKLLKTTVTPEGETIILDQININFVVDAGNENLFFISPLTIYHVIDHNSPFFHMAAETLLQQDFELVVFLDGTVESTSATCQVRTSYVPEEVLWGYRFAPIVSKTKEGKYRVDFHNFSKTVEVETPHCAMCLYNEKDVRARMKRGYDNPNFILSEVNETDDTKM
MT stabilizer: microtubule stabilization, imaging screen; % tubulin-high responders, % at 10 µM; HeLa tubulin immunostaining HCS, 24 h; share of cells brighter than vehicle mean+2SD; 200,000 compounds, 0.83% hits;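 active = plate Z-score above 3 for both tubulin-high and condensed-nucleus cell shares, with cell loss under 80%, at 10 µM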;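 note: anti alpha tubulin signal scored within the nucleus-defined area of each cell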
Large screens that a line does not name were inactive. Shown are actives, neighbours in structure and some others; about 2.4% of the full set was active somewhere.

O=S(=O)(c1ccc(Cl)cc1)c1snnc1-c1ccccc1	MT stabilizer 17 (no result: bCat nuc transl)
CSc1nc2ccccc2n1C(=O)Oc1ccccc1	INS promoter inh 87 (no result: ROMK primary)
CCOc1ccc(Cl)cc1S(=O)(=O)n1cnc2ccccc21	MT stabilizer 24.2 (no result: bCat nuc transl, ROMK primary)
COc1ccc(NC(=O)c2nc(C)c(C3(C)CC(c4cccnc4)=NO3)s2)cc1 (stereo unspecified)	bCat nuc transl 75.9 (no result: INS promoter inh, ROMK primary, MT stabilizer)
O=C(Nc1ccccc1N1CCCC1)c1ccc(Br)o1	none (no result: ROMK primary)
CCN(CC)S(=O)(=O)c1cccc2cccnc12	none (no result: bCat nuc transl)
Cc1nn2c(Nc3ccc(F)cc3)c3c(nc2c1-c1ccccc1)CCC3	INS promoter inh 87 (no result: ROMK primary)
CCOc1ccc(-c2nnn(CC(=O)c3cc(OC)ccc3OC)n2)cc1	MT stabilizer 50
CCOc1ccc(S(=O)(=O)N2c3ccccc3CC2C)cc1 (stereo unspecified)	bCat nuc transl 162.6, MT stabilizer 16.7 (no result: ROMK primary)
COc1cc(NC(=S)NC(=O)c2cc(C)cc(C)c2)ccc1NC(=O)c1cccs1	none (no result: INS promoter inh, ROMK primary)
CN(C)CCCNC(=O)CCc1ncc(C(F)(F)F)cc1Cl	none
O=C(CN1C(=O)S/C(=C/c2ccncc2)C1=O)N1CCOCC1	none
COc1ccccc1NC(=O)c1ccc(-c2ccc(Br)cc2)o1	MT stabilizer 39
CCn1ncc(Br)c1C(=O)N(C)C12CC3CC(CC(C3)C1)C2	ROMK primary -4.5 (no result: INS promoter inh)
Cc1c(C)n(CC(O)CNc2ccccc2)c2ccccc12 (stereo unspecified)	none
O=C(CCn1c(=O)oc2ccccc21)N1CCN(c2ccccc2Cl)CC1	MT stabilizer 44.2 (no result: ROMK primary)
Cc1cccc(N2CCN(C(=O)c3ccc4c(c3)OCCO4)CC2C)c1 (stereo unspecified)	MT stabilizer 13
CCOC(=O)c1[nH]c(C)c(CN(C(C)=O)c2ccc(OCC)cc2)c1C	MT stabilizer 20.1
O=C(CCSc1ccccc1)N1CCCC1	none
CCOCCCNC(=O)C(NC(=O)c1ccc(NC(C)=O)cc1)c1ccc(OC)cc1 (stereo unspecified)	none
CC1=Nn2c(nnc2-c2ccccc2Cl)SC1	INS promoter inh 88 (no result: ROMK primary)
Cc1ccc(S(=O)(=O)Cc2ccc(C(=O)N3CCN(c4ccc(F)cc4)CC3)o2)cc1	MT stabilizer 24 (no result: bCat nuc transl, INS promoter inh, ROMK primary)
COc1ccc(N(C)C2=NS(=O)(=O)c3ccccc32)cc1	MT stabilizer 49.3 (no result: INS promoter inh)
O=S(=O)(Nc1ccc(S(=O)(=O)N2CCCCC2)cc1)c1ccc(Br)s1	none (no result: bCat nuc transl, ROMK primary)
O=C(NCCSCc1ccc(Cl)cc1Cl)c1ccc(CN2CCOCC2)cc1	none (no result: ROMK primary)
COc1ccc(C(=O)C2CCCN(C(=O)CCc3scnc3C)C2)c(C)c1 (stereo unspecified)	none (no result: INS promoter inh)
Cc1ccc(-c2csc(-c3c[nH]c4ccccc34)n2)c(C)c1	MT stabilizer 37.1 (no result: ROMK primary)
O=C(NCc1cccnc1)c1ccc(Cn2c(=S)[nH]c3ccc(Br)cc3c2=O)cc1	none (no result: INS promoter inh)
CCN1C(=O)c2ccccc2S(=O)(=O)c2ccc(C(=O)NCc3cccnc3)cc21	none (no result: INS promoter inh, ROMK primary)
COc1cc(/C=N/NC(=O)c2ccncc2)ccc1OC(=O)c1ccc([N+](=O)[O-])cc1	INS promoter inh 100.0
Cc1sc2nc(SCC(=O)C(C)(C)C)n(Cc3ccco3)c(=O)c2c1C	MT stabilizer 34.8 (no result: ROMK primary)
CN(C)S(=O)(=O)c1ccc(C(=O)N2CCOCC2)cc1	none (no result: bCat nuc transl)
Brc1cnc2nc(SCc3nc4ccccc4[nH]3)[nH]c2c1	none (no result: INS promoter inh, MT stabilizer)
COC(=O)c1cc(NC(=O)c2ccccc2)c(=O)oc1/C=C/Nc1ccc(Oc2ccccc2)cc1	HSV replic up inconclusive, ROMK primary -4.46
CC(=O)c1cc(C#N)c(SCC(=O)OC(C)C)nc1C	INS promoter inh 92.6
CCCOc1nc(SCCC)nc2c1cnn2-c1ccccc1	none (no result: INS promoter inh, ROMK primary, MT stabilizer)
COc1ccc(C(=O)Nn2c(SCC(=O)c3ccc(Cl)cc3)nc3ccccc3c2=O)cc1	INS promoter inh 82.9 (no result: ROMK primary)
Cc1ccc([N+](=O)[O-])cc1NC(=O)Nc1cccc(F)c1	none (no result: INS promoter inh, ROMK primary, MT stabilizer)
COc1ccc(NC(=O)N2CCCCC2)cc1	INS promoter inh 80.0 (no result: bCat nuc transl, ROMK primary)
O=C(Nc1ccccc1)c1ccc(-c2ccc(Br)cc2)o1	none (no result: bCat nuc transl)
CCCc1[nH]n(-c2ccc(F)cc2)c(=O)c1C=Nc1cccc(F)c1	MT stabilizer 17.0 (no result: ROMK primary)
CC1=NOC(=O)/C1=C\c1ccc(-c2ccc(Br)cc2C(=O)O)o1	none (no result: INS promoter inh)
O=c1[nH]c2ccsc2c(=O)n1-c1ccc(F)c(Cl)c1	none (no result: INS promoter inh, ROMK primary)
COc1ccc2c(c1)C1C=CCC1C(c1cc3c(cc1Br)OCO3)N2 (stereo unspecified)	MT stabilizer 38.5 (no result: bCat nuc transl, ROMK primary)
COc1ccc2[nH]c(=O)c(CN(Cc3cccnc3)C(=S)NCC3CCCO3)cc2c1 (stereo unspecified)	none (no result: INS promoter inh)
CCCCCCCCCC(=O)N1c2ccccc2NC(=O)C1CC(=O)Nc1ccc(C(=O)O)cc1 (stereo unspecified)	none (no result: INS promoter inh, ROMK primary, MT stabilizer)
O=C(NCc1ccc2c(c1)OCO2)c1ccc(CN2CCOCC2)cc1	INS promoter inh 89.0 (no result: ROMK primary)
Cc1noc2ncnc(Oc3ccc(F)cc3)c12	none (no result: INS promoter inh)
COc1ccc(Cl)cc1-c1nc(SCC(=O)NC2CC2)n[nH]1	none (no result: INS promoter inh)
COc1ccc(OC)c(C2=NOC(C(=O)NCc3cccs3)C2)c1 (stereo unspecified)	MT stabilizer 23 (no result: INS promoter inh)
Cn1ncc(N=Cc2ccccc2)c1C(=O)Nc1cccc(Cl)c1	MT stabilizer 33.9 (no result: HSV replic up, ROMK primary)
COc1ccc(CNC(=O)C2(c3ccc(Cl)cc3)CC2)cc1	INS promoter inh 75.0
CCOc1ccccc1CN(Cc1ccco1)S(=O)(=O)c1ccc(-n2cnnn2)c(OC)c1	MT stabilizer 40.9 (no result: ROMK primary)
COc1ccccc1CNC(=O)C1CC2Cn3c(nc4cc(Cl)c(Cl)cc43)C2N1C (stereo unspecified)	none (no result: bCat nuc transl, INS promoter inh, ROMK primary, MT stabilizer)
CN(C)CCCNc1ncc(C(F)(F)F)cc1Cl	MT stabilizer 14 (no result: INS promoter inh)
COc1ccc(-c2nnc3n2N=C(C)CS3)cc1	none (no result: ROMK primary)
CCOC(=O)N1CCN(c2c(NCc3cccs3)c(=O)c2=O)CC1	MT stabilizer 20 (no result: bCat nuc transl, INS promoter inh, ROMK primary)
C/C(=N\Nc1nc2ccccc2[nH]1)c1ccc(N2CCOCC2)cc1	INS promoter inh 75
O=C1NC(c2ccccc2Cl)Nc2ccccc21 (stereo unspecified)	MT stabilizer 27
COc1ccc(/C=N/NC(=O)c2ccncc2)cc1Cn1nc([N+](=O)[O-])c(Br)c1C	none
COC(=O)c1ccccc1NC(=O)CSc1nccc(C)n1	none
COc1ccc(C2NC(=S)NC(C)=C2C(=O)Nc2ccccn2)cc1 (stereo unspecified)	MT stabilizer 9.2 (no result: INS promoter inh)
O=C(CN1C(=O)S/C(=C/c2cccnc2)C1=O)N1CCOCC1	INS promoter inh 71
CCn1c2ccccc2c2cc(NC(=O)COC(=O)c3cc(Cl)c(N)cc3OC)ccc21	none (no result: INS promoter inh, ROMK primary, MT stabilizer)
COc1ccc(/C(C)=N/OC/C(O)=C(\C#N)c2nc3ccccc3[nH]2)cc1OC	MT stabilizer 15.7
O=C(Nc1ccc(N2CCCCCC2)cc1)c1ccccc1Cl	MT stabilizer 11.4 (no result: INS promoter inh, ROMK primary)
